Data reported in ChEMBL document CHEMBL4011598, “Sulfonamides as Selective NaV1.7 Inhibitors: Optimizing Potency and Pharmacokinetics While Mitigating Metabolic Liabilities” (J Med Chem, 2017).
Values after ≈ are worked out from the molar mass of the structure shown.

Legend:
[1] = Volume of distribution at steady state in dog at 0.25 mg/kg, iv; format: ADME, organism-based, Canis lupus familiaris; conditions: in vivo, read-out: Vdss
Procedure, shortened: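 Male dogs received a single 0.25 mg/kg iv dose in DMSO. Unbound clearance (CLu) is total clearance divided by fu, the unbound fraction in plasma.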

[2] = target: Sodium channel protein type 3 subunit alpha (Homo sapiens, UniProt Q9NY46); assay: Inhibition of human Nav1.3 expressed in CHO cells assessed as reduction in peak inward current by ionworks quattro electrophysiology assay; format: cell-based
Sodium channel protein type 3 subunit alpha, sequence (Q9NY46 whole entry): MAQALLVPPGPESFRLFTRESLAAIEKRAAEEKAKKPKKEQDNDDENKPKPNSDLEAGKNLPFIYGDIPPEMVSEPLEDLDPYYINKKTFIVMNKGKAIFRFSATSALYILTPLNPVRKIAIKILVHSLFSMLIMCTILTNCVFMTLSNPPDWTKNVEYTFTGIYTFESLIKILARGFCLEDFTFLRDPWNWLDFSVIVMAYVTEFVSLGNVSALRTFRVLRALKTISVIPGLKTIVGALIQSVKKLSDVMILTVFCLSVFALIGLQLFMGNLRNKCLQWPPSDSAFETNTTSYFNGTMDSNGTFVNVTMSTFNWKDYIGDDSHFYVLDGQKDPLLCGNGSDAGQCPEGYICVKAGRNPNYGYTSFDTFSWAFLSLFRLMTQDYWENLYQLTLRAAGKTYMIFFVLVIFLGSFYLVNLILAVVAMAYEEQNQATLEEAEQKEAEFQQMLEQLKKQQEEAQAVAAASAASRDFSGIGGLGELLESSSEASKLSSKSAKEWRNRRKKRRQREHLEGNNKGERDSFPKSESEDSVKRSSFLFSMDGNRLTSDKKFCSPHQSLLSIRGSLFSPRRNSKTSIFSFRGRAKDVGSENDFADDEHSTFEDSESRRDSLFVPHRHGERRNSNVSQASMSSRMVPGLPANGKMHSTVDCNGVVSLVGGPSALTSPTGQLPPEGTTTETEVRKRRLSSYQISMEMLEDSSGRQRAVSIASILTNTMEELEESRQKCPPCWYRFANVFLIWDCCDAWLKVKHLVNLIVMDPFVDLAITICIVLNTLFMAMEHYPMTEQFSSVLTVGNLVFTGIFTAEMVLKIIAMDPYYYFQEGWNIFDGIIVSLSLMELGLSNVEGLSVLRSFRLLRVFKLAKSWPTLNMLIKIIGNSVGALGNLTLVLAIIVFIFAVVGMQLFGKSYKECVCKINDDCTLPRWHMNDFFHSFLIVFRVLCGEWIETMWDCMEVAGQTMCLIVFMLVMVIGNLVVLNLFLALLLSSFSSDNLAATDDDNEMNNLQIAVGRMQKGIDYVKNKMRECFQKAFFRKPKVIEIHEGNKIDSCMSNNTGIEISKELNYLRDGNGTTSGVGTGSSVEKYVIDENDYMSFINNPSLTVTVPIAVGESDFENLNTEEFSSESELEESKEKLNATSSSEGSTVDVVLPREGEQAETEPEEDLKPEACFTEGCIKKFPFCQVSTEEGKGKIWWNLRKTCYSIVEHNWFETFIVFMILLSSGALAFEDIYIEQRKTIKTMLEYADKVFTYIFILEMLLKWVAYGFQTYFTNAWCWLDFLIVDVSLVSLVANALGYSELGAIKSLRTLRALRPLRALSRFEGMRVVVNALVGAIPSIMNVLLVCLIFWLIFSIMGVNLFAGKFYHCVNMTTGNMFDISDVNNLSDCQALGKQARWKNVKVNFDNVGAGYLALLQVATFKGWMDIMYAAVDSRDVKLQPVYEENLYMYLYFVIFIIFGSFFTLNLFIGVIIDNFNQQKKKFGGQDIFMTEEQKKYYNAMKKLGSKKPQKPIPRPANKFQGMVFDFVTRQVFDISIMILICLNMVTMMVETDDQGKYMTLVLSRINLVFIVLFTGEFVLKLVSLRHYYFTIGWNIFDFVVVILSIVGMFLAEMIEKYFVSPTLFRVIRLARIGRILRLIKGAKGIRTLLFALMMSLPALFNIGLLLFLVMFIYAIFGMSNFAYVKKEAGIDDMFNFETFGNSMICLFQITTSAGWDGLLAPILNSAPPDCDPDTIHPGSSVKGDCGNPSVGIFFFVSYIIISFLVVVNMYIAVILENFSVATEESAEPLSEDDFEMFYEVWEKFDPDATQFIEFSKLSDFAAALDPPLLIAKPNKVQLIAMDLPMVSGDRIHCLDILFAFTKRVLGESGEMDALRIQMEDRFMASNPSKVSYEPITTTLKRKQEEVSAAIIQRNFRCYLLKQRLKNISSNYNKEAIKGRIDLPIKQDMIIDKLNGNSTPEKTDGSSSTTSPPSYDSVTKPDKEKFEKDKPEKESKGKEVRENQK

[3] = target: Voltage-gated inwardly rectifying potassium channel KCNH2 (Homo sapiens, UniProt Q12809); assay: Inhibition of human hERG by patch clamp method
[4] = target: T1, Cytochrome P450 3A4 (Homo sapiens, UniProt P08684); assay: Inhibition of CYP3A4 (unknown origin); format: ADME
T1 sequence (P08684 whole entry): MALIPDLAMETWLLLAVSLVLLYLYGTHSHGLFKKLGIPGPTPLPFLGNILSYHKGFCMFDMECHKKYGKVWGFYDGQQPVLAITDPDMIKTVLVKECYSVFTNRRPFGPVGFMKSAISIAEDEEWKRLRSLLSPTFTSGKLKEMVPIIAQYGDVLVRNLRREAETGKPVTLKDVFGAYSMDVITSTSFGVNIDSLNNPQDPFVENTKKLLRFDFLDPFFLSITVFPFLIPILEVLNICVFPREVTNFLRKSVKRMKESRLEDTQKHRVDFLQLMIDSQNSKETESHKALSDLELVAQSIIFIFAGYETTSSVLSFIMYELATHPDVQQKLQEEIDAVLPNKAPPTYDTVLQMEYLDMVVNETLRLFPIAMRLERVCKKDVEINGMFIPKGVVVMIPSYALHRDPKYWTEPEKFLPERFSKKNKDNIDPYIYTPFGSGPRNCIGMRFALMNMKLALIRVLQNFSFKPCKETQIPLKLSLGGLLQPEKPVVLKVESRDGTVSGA

[5] = test system: Rattus norvegicus; assay: Unbound clearance in rat at 0.5 mg/kg, iv; format: ADME, organism-based; conditions: in vivo
Procedure, shortened: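 Male rats given a single 0.5 mg/kg iv dose in DMSO. Unbound clearance (CLu) is total clearance divided by fu, the unbound fraction in plasma.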

[6] = Unbound fraction in mouse plasma at 5 uM by LC-MS/MS method; format: ADME, cell-free
[7] = target: Cytochrome P450 2C9 (Homo sapiens, UniProt P11712); assay: Inhibition of CYP2C9 (unknown origin); format: ADME
Cytochrome P450 2C9, sequence (P11712 whole entry): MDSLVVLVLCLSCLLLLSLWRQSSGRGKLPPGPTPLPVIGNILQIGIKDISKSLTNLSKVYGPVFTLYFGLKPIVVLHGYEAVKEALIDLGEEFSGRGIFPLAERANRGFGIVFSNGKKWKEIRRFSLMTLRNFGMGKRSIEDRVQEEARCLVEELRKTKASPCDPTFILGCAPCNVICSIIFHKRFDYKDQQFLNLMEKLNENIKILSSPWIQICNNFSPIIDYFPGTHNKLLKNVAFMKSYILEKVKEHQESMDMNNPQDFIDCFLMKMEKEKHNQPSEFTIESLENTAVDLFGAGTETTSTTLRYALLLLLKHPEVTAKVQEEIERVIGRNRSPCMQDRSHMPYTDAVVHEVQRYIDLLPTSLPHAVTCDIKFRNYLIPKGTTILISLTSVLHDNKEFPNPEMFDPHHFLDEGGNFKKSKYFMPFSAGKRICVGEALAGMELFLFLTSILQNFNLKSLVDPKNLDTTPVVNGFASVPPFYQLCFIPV

[8] = Tmax in rat at 10 mg/kg, po; format: ADME, organism-based; conditions: in vivo
[9] = target: Sodium channel protein type 8 subunit alpha (Homo sapiens, UniProt Q9UQD0); assay: Inhibition of human Nav1.6 expressed in HEK293 cells assessed as reduction in peak inward current by ionworks quattro electrophysiology assay; format: cell-based
Sodium channel protein type 8 subunit alpha, sequence (Q9UQD0 whole entry): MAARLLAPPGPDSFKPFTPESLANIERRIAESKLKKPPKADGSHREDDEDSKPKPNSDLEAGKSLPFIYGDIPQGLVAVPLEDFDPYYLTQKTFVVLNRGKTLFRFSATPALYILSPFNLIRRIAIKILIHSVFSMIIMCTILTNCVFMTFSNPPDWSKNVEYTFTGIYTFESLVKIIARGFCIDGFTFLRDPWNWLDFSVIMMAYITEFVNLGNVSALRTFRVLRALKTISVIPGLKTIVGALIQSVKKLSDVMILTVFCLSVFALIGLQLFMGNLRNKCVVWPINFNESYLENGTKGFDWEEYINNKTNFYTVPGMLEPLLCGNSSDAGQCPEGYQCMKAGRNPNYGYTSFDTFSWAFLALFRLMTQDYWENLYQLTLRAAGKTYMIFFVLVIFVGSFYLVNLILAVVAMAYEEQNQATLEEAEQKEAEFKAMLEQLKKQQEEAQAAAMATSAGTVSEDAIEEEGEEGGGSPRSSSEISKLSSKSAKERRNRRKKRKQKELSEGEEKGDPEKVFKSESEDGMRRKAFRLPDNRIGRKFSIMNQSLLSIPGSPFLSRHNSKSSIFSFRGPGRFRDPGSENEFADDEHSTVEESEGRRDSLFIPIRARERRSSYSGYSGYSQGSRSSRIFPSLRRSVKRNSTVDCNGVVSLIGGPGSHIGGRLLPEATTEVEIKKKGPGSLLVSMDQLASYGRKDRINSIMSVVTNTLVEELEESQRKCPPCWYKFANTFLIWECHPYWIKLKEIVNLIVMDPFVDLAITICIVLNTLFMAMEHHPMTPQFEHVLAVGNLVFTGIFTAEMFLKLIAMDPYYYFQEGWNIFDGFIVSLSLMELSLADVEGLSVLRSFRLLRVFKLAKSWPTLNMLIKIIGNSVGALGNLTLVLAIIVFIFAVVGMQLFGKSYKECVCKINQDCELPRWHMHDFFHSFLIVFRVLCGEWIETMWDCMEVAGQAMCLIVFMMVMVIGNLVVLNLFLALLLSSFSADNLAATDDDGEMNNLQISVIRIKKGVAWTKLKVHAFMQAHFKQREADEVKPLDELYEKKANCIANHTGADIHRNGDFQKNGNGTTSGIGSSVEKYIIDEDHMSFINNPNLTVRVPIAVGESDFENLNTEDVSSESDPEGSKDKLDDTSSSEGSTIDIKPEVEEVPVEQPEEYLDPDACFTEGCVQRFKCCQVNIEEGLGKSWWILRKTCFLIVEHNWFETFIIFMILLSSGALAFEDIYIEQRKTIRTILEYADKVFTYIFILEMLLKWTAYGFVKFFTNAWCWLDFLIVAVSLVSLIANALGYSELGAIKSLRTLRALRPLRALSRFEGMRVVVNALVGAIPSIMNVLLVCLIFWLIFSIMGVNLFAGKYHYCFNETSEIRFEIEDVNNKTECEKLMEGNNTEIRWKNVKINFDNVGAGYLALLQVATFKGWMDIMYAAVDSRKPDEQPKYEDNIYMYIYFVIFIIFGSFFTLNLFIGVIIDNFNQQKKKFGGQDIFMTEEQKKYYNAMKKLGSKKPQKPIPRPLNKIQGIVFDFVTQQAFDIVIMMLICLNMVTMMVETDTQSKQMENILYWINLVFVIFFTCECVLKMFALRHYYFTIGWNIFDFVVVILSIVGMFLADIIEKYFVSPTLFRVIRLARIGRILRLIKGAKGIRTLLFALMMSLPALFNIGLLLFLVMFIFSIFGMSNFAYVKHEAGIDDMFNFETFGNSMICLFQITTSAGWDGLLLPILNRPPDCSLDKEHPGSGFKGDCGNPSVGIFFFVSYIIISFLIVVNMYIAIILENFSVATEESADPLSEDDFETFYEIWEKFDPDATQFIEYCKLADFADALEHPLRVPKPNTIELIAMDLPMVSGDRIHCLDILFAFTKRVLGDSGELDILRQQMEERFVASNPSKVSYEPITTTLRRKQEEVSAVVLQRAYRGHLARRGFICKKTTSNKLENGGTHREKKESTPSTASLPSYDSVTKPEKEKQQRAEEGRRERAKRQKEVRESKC

[10] = target: T1, Cytochrome P450 3A4; assay: Induction of CYP3A4 in human hepatocytes at 10 uM relative to rifampicin
[11] = Intrinsic clearance in rat liver microsomes at 1 uM after 1 to 40 mins in presence of NADPH by LC-MS/MS analysis; format: ADME, microsome; conditions: read-out: CLH
[12] = Aqueous solubility of the compound in PBS after 48 hrs by shake flask method; format: physicochemical
[13] = target: Sodium channel protein type 4 subunit alpha (Homo sapiens, UniProt P35499); assay: Inhibition of human Nav1.4 expressed in HEK293 cells assessed as reduction in peak inward current by ionworks quattro electrophysiology assay; format: cell-based

Vd [1]: 0.56 L/kg
IC50 [2]: 6.9 µM
IC50 [4]: > 15 µM
CL free [5]: 433 mL/min/kg
fraction unbound at 5 µM [6]: 0.0116
IC50 [7]: 0.43 µM
Tmax [8]: 6 h
IC50 [9]: 16 µM
Activity [10]: 7%
microsomal CLint at 1 µM [11]: < 14 µL/min/mg
solubility thermodynamic at 48 h [12]: 432 µM (≈ 235 µg/mL)
IC50 [13]: 12 µM
Structure (SMILES): COc1cc(-c2cccc(C(F)(F)F)c2)c(F)cc1-c1nccc2cc(S(=O)(=O)Nc3ccon3)ccc12
IC50 [3]: > 10 µM
